Assay results as given in ChEMBL document CHEMBL1145117, “Structures and cytotoxic properties of trichoverroids and their macrolide analogues produced by saltwater culture of Myrothecium verrucaria” (J Med Chem, 2003).
pIC50: −log10 of the molar value.

Experiments:
RXF 393 = assay: In vitro antitumor activity against renal RXF 393 tumor cell lines; format: functional, cell-based, Homo sapiens; details: rxf 393
NCI-H522 = assay: In vitro antitumor activity against NSCL NCI-H522 tumor cell lines; format: functional, cell-based, Homo sapiens; details: nci-h522
NCI-H226 = assay: In vitro antitumor activity against NSCL NCI-H226 tumor cell lines; format: functional, cell-based, Homo sapiens; details: nci-h226
786-0 = assay: In vitro antitumor activity against renal 786-0 tumor cell lines; format: functional, cell-based, Homo sapiens
M14 = assay: In vitro antitumor activity against melanoma M14 tumor cell lines; format: functional, cell-based, Homo sapiens; details: m14
HL-60 = assay: In vitro antitumor activity against leukemia HL-60(TB) tumor cell lines; format: functional, cell-based, Homo sapiens; details: hl-60
MCF7 = assay: In vitro antitumor activity against breast MCF-7 tumor cell lines; format: functional, cell-based, Homo sapiens; details: mcf7
SK-MEL-2 = assay: In vitro antitumor activity against melanoma SK-MEL-2 tumor cell lines; format: functional, cell-based, Homo sapiens; details: sk-mel-2
A498 = assay: In vitro antitumor activity against renal A498 tumor cell lines; format: functional, cell-based, Homo sapiens; details: a498
MOLT-4 = assay: In vitro antitumor activity against leukemia MOLT-4 tumor cell lines; format: functional, cell-based, Homo sapiens; details: molt-4
CCRF-CEM = assay: In vitro antitumor activity against leukemia CCRF-CEM tumor cell lines; format: functional, cell-based, Homo sapiens; details: ccrf-cem
UACC-62 = assay: In vitro antitumor activity against melanoma UACC-62 tumor cell lines; format: functional, cell-based, Homo sapiens; details: uacc-62
HCT-15 = assay: In vitro antitumor activity against colon HCT-15 tumor cell lines; format: functional, cell-based, Homo sapiens; details: hct-15
MDA-MB-435 = assay: In vitro antitumor activity against breast MDA-MB-435 tumor cell lines; format: functional, cell-based, Homo sapiens; details: mda-mb-435
HCT-116 = assay: In vitro antitumor activity against colon HCT116 tumor cell lines; format: functional, cell-based, Homo sapiens; details: hct-116
Homo sapiens [1] = organism: Homo sapiens; assay: Concentration giving 500 zone units against H116 colon tumor cell lines; format: functional
Method in brief: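 Disk diffusion soft agar colony formation assay on human H116 colon tumor cells. Each sample was applied to a disk as 15 µL, and activity was read as zone units. The value is the sample concentration that gave 500 zone units.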

COLO 205 = assay: In vitro antitumor activity against colon COLO 205 tumor cell lines; format: functional, cell-based, Homo sapiens; details: colo 205
A549 = assay: In vitro antitumor activity against NSCL A549/ATCC tumor cell lines; format: functional, cell-based, Homo sapiens; details: a549
MDA-N = assay: In vitro antitumor activity against breast MDA-N tumor cell lines; format: functional, cell-based, Homo sapiens; details: mda-n
Homo sapiens [2] = organism: Homo sapiens; assay: Activity relative to compound 3 (set to 1.0) was evaluated against H116 colon tumor cell lines; format: functional
Method in brief: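 Disk diffusion soft agar colony formation assay on human H116 colon tumor cells, with 15 µL of sample applied to a disk and zone units read. Relative activity = (dilution required for 500 zone units × 100)/(mg/mL), normalised to a reference compound set at 1.0.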

colon = assay: Selectivity was evaluated against human ZH116 colon cell lines-CEM lymphocytic leukemia cell lines at a concentration of 0.24 ug/mL; format: functional, cell-based
Method in brief: (§1)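 Disk diffusion soft agar colony formation assay; sample applied to disk (15 μL); cytotoxicity read as zone units. Differential = zone difference between a solid tumor line (murine Colon38; human colon H116, lung H125) and leukemia (murine L1210, human CEM) or normal bone marrow CFU-GM (murine/human). Solid tumor selective if differential exceeds 250 units.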

NCI-H125 = assay: Selectivity was evaluated against human ZH125 lung non small cell carcinoma cell lines-CEM lymphocytic leukemia cell lines at a concentration of 0.24 ug/mL; format: functional, cell-based; method in brief: as §1
L1210 = assay: Selectivity was evaluated murine tumor against ZL1210 lymphocytic leukemia cell lines- ZCFU-GM normal bone marrow cell lines at a concentration of 0.24 ug/mL; format: functional, cell-based; details: Mus musculus; method in brief: as §1
MC-38 [3] = assay: Selectivity was evaluated against murine tumor ZC38 colon adenocarcinoma cell lines- ZCFU-GM normal bone marrow cell lines at a concentration of 0.24 ug/mL; format: functional, cell-based; details: Mus musculus; method in brief: as §1
MC-38 [4] = assay: Selectivity was evaluated against Murine tumor ZC38 colon adenocarcinoma cell lines- ZL1210 lymphocytic leukemia cell lines at a concentration of 0.24 ug/mL; format: functional, cell-based; details: Mus musculus; method in brief: as §1

| SMILES | pIC50 (RXF 393) | pIC50 (NCI-H522) | pIC50 (NCI-H226) | pIC50 (786-0) | pIC50 (M14) | pIC50 (HL-60) | pIC50 (MCF7) | pIC50 (SK-MEL-2) | pIC50 (A498) | pIC50 (MOLT-4) | pIC50 (CCRF-CEM) | pIC50 (UACC-62) | pIC50 (HCT-15) | pIC50 (MDA-MB-435) | pIC50 (HCT-116) | Concentration (Homo sapiens [1]) [µg/mL] | pIC50 (COLO 205) | pIC50 (A549) | pIC50 (MDA-N) | other results |
| --- | --- | --- | --- | --- | --- | --- | --- | --- | --- | --- | --- | --- | --- | --- | --- | --- | --- | --- | --- | --- |
| CC1=C[C@H]2O[C@@H]3[C@H](O)[C@H]4OC(=O)/C=C\C=C\[C@H]([C@@H](C)O)OCC/C(C)=C/C(=O)OC[C@@]2(CC1)[C@]4(C)[C@]31CO1 | 7.24 | < 5.00 | 8.15 | 7.23 | > 9.00 | 8.00 | < 5.00 | < 5.00 | 8.05 | < 5.00 | < 5.00 | 8.05 | < 5.00 | 8.40 | > 9.00 | 0.14 | < 5.00 |  |  |  |
| CC1=C[C@H]2O[C@@H]3C[C@H]4OC(=O)/C=C\C=C\[C@H]([C@H](C)O)OCC/C(C)=C/C(=O)OC[C@@]2(CC1)[C@]4(C)[C@]31CO1 |  |  |  |  |  |  |  |  |  |  |  |  |  |  |  | 8.6 |  |  |  |  |
| CC(=O)OC(C)[C@@H](O)/C=C/C=C\C(=O)O[C@@H]1CC2O[C@@H]3C=C(C)CC[C@]3(COC(=O)/C=C(\C)CCO)[C@]1(C)[C@]21CO1 (some centres undefined) [13`-ACETYLTRICHOVERRIN B] | < 5.00 | 5.92 | 5.31 | < 5.00 | 5.05 | < 5.00 | < 5.00 | < 5.00 | 5.62 | < 5.00 | < 5.00 | 5.02 | < 5.00 | 5.65 | < 5.00 | 31 | 6.21 | 5.01 | 5.29 |  |
| CC1=C[C@H]2O[C@@H]3C[C@H]4OC(=O)/C=C\C=C\[C@H]([C@H](C)O)OCC[C@@H](C)[C@H](O)C(=O)OC[C@@]2(CC1)[C@]4(C)[C@]31CO1 [(6'R,13'S) ISORORIDIN A] | 8.00 | 7.02 |  | < 5.00 | 8.00 | < 5.00 | < 5.00 | < 5.00 | 8.22 | < 5.00 | < 5.00 | 8.70 | < 5.00 | 7.51 | < 5.00 | 0.9 | 8.10 | < 5.00 | 8.10 |  |
| CC(=O)OC[C@]12CCC(C)=C[C@H]1O[C@@H]1[C@H](O)[C@@H](OC(C)=O)[C@@]2(C)[C@]12CO2 [ANGUIDIN] | > 9.00 | > 9.00 | > 9.00 | > 9.00 | > 9.00 | > 9.00 | > 9.00 | > 9.00 | > 9.00 | > 9.00 | > 9.00 | > 9.00 | > 9.00 | > 9.00 | > 9.00 | 0.24 | > 9.00 | > 9.00 | > 9.00 | Relative activity (Homo sapiens [2]): 423; Selectivity (colon): -100 zone unit; Selectivity (NCI-H125): 0 zone unit; Selectivity (L1210): 150 zone unit; Selectivity (MC-38 [3]): 0 zone unit; Selectivity (MC-38 [4]): -150 zone unit |
| CC1=C[C@H]2O[C@@H]3C[C@H]4OC(=O)/C=C\C=C\[C@H]([C@@H](C)O)OCC[C@@H](C)[C@H](O)C(=O)OC[C@@]2(CC1)[C@]4(C)[C@]31CO1 [RORIDIN A] | 8.70 | > 9.00 | 8.52 | 7.40 | > 9.00 | < 5.00 | < 5.00 | 8.52 | 6.50 | < 5.00 | < 5.00 | 8.30 | < 5.00 | 8.22 | < 5.00 | 0.78 | 8.52 | < 5.00 | 8.52 |  |
